The source of these data is article PMC7397943 (Journal of Ethnopharmacology, 2020).

Data set [1] can be described thus: Cell viability in mock–infected MT–2 cells. In kind it is cell-based. Particulars: human, mock-infected MT-2 cells. A digest of the protocol:
(§1)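 Test compound (from 10 mg/mL or 10 mM DMSO stocks) was added at graded concentrations to mock-infected MT-2 cells, run in parallel with the 48 h antiviral assay. Cells were grown in RPMI-1640 with 10% FBS, 2 mM L-glutamine and penicillin/streptomycin at 37 °C, 5% CO2. Viability was read by CellTiter Glo as % of the DMSO-matched control. CC50 came from non-linear regression.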

Data set [2] has as its system MT–2 cells. Description: Cell viability in mock–infected MT–2 cells. In kind it is cell-based. As to conditions: MT–2 cells. Put shortly: as §1
The test system of data set [3] is VSV pseudotyped HIV (VSV–HIV). Description: microbe, parasite or virus in culture. In kind it is cell-based, HIV–1. As to conditions: for IC50: Vesicular stomatitis virus, MT2, 48 h, read-out: IC50 μM VSV–HIV (CI95%; R2); for Effect on viral entry: comparison of HIV IC50 and VSV–HIV IC50 in MT–2 cells.
Data set [4] relates to HIV transcription (pNL4.3–Luc). Description: HIV transcription assay: MT–2 cells transfected with pNL4.3–Luc. The data set is classed as cell-based, HIV–1. Put shortly: (§2)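 MT-2 cells were electroporated at 260 V in serum-free RPMI with a luciferase reporter: pNL4.3-Luc (whole HIV-1 genome), 3-enh-κB-ConA-luc (three κB copies), or Sp1-Luc (two Sp1 sites). Cells were seeded in complete RPMI with serial dilutions or one selected concentration of test compound at 37 °C for 48 h. PMA 100 nM was the reference. RLUs were expressed as % of DMSO control, with Bonferroni-corrected one-way ANOVA.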

Data set [5] relates to recombinant HIV–1 (NL4.3–Ren). The data set is classed as cell-based. As to conditions: Human immunodeficiency virus 1, MT2, 48 h, read-out: IC50 μM HIV (CI95%; R2), isolated compounds, MT–2 cells, wild type HIV NL4.3–Ren. Put shortly:
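MT-2 cells (RPMI-1640, 10% FBS, 2 mM L-glutamine, penicillin/streptomycin; 37 °C, 5% CO2) were infected with NL4.3-Ren supernatant (100.000 RLUs or 20 ng p24 per well) alongside serial dilutions of test compound (10 mM DMSO stock). Enfuvirtide served as control. After 48 h, lysates were read for Renilla-luciferase RLUs against vehicle-matched untreated cells (100%). IC50 came from non-linear regression.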

In data set [6] the test system is NF–κB. Description: NF–κB activity: MT–2 cells transfected with NF–κB–Luc plasmid. The data set is classed as cell-based. Put shortly: as §2
In data set [7] the test system is Sp1. In words: Sp1 activity: MT–2 cells transfected with Sp1–Luc plasmid. The data set is classed as cell-based. As to conditions: 48 h. Put shortly:
as §2

The test system of data set [8] is THP–1 cells. In words: Glutathione determination. The data set is classed as cell-based. Particulars: maximum redox index reached, maximum 1 (all glutathione reduced). A digest of the protocol:
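THP-1 cells were treated with serial dilutions of test compound, with resveratrol as reference. Cells were lysed in 0.1 M sodium phosphate/0.005 M EDTA, pH 8, plus 60% HClO4 (10 μL/mL), then spun at 6000g for 10 min at 4 °C. GSH and GSSG were measured by OPT fluorescence (ex 350/em 420 nm) against a GSH standard curve. Redox index = GSH/(GSH+GSSG), maximum 1. EC50 and Emax came from non-linear dose-response fits.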

Setting [9] is: fixed concentration 20 μM, pNL4.3–Luc, 48 h.
Setting [10] is: fixed concentration 20 μM, NF–κB–Luc, 48 h.

The structures appear in SMILES notation.

Take `C[C@]12CCC(=O)C=C1C=C[C@@H]1[C@@H]2CC[C@@]2(C)[C@H]1CC[C@@]21CCC(=O)O1` [Canrenone, canrenone]: the CC50 at 48 h in data set [1] is around 100 µM. Moreover, in data set [2] (100 μM), the “Toxicity at 100 μM” value is listed as “slight toxicity”. In addition, in data set [3], the IC50 came out at 14.2 µM and the “Effect on viral entry” value was “viral entry is not their target”. For the same compound, the “Effect on HIV transcription” value in data set [4] (one selected active concentration (not given), compared with damsin) is “slightly less active”. Besides, in data set [5], the IC50 came out at 18.9 µM. Besides, the “Effect on NF–κB activity” value in data set [6] (one selected active concentration (not given)) is “more powerful activity as a NF–κB inhibitor than as a Sp1 inhibitor”.

Compound `C=C1C(=O)O[C@@H]2[C@H]1CC[C@H](C)[C@@H]1CCC(=O)[C@@]21C` [Damsin, damsin] returned a cytotoxic concentration (CC50) at 48 h in data set [1] of 20 to 100 µM. For the same compound, in data set [2], the “Concentrations toxic to MT–2 cells” value was “higher than 20 μM”. In data set [3], the IC50 came out at 0.83 µM and the “Effect on viral entry” value is given as “viral entry is not their target”. Moreover, the “Effect on HIV transcription” value in data set [4] (4 μM, pNL4.3–Luc, 48 h, vs untreated control) is recorded as “completely inhibits”. Besides, the IC50 in data set [5] amounted to 0.84 µM. In addition, the “Effect on NF–κB activity” value in data set [6] (4 μM, NF–κB–Luc, 48 h, vs untreated control) is listed as “completely inhibits”. Also, the “Effect on Sp1 activity” value in data set [7] (4 μM, vs untreated control) was “completely inhibits”.

With `Oc1ccc(/C=C/c2cc(O)cc(O)c2)cc1` [Resveratrol, resveratrol, reference compound], the “Emax (CI95%)” value in data set [8] is on record as 0.94 (0.92–0.96).

In data set [1], `COc1ccc(-c2cc(=O)c3cc(OC)ccc3o2)c(OC)c1` [Trimethoxyflavone, 6,2′,4′–trimethoxyflavone] returned a CC50 at 48 h above 100 µM. In addition, the figures for the concentration for half-maximal inhibition (IC50) in data set [3] and in data set [5] were 35.6 µM and 28.4 µM, respectively. Besides, in data set [3], the “Effect on viral entry” value is on record as “ruling out an effect on viral entry”. Also, in data set [4] (setting [9]), the “Effect on HIV transcription” value is “almost complete inhibition”. The “Effect on NF–κB activity” value in data set [6] (setting [10]) is “almost complete inhibition”. In addition, the “Emax (CI95%)” value in data set [8] is listed as 0.74 (0.47–1.00). Also, the “Effect on Sp1 activity” value in data set [7] (fixed concentration 20 μM) is reported as “almost complete inhibition”.

Regarding `COc1c(OC)c(O)c2c(=O)cc(-c3ccc(O)cc3)oc2c1OC` [Xanthomicrol, xanthomicrol], the half-maximal cytotoxic concentration (CC50) at 48 h in data set [1] is above 100 µM. Besides, in data set [3], the half-inhibitory concentration (IC50) was determined as 34.4 µM and the “Effect on viral entry” value is listed as “HIV–1 entry is impaired”. In addition, the “Effect on HIV transcription” value in data set [4] (setting [9]) is recorded as “active as HIV transcriptional inhibitor”. For the same compound, the 50% inhibitory concentration (IC50) in data set [5] is 17.4 µM. In addition, the “Effect on NF–κB activity” value in data set [6] (setting [10]) was “weak inhibition of NF–κB”. Besides, the “Emax (CI95%)” value in data set [8] is listed as 0.93 (0.81–1.04). The “Effect on Sp1 activity” value in data set [7] (fixed concentration 20 μM) is reported as “no effect on Sp1”.
